Active and inactive are the calls of the source. The calls are words filed in the database; no cut-off is given here.
Experiments:
Format in all cases: functional
OVCAR-8 = experiment: Growth inhibition of human OVCAR8 cells after 48 hrs by SRB assay
How it was run: (§1)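 NCI five-dose assay against the ~60-cell-line panel (nine cancer types). Tenfold dilutions from 10−4 to 10−8 M were used with continuous 48-h exposure and SRB absorbance readout. Percent growth was computed from time-zero, control and treated absorbances. GI50 is the concentration giving 50% lower net protein increase than controls. Values not reached are reported as beyond the tested range.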

A549 = experiment: Growth inhibition of human A549/ATCC cells after 48 hrs by SRB assay; how it was run: as §1
HCT-116 = experiment: Growth inhibition of human HCT116 cells after 48 hrs by SRB assay; how it was run: as §1
Hs-578T = experiment: Growth inhibition of human Hs 578T cells after 48 hrs by SRB assay; how it was run: as §1
M14 = experiment: Growth inhibition of human M14 cells after 48 hrs by SRB assay; how it was run: as §1
Malme-3M = experiment: Growth inhibition of human MALME-3M cells after 48 hrs by SRB assay; how it was run: as §1
PC-3 = experiment: Growth inhibition of human PC3 cells after 48 hrs by SRB assay; how it was run: as §1
HOP-92 = experiment: Growth inhibition of human HOP92 cells after 48 hrs by SRB assay; how it was run: as §1
HOP69 = experiment: Growth inhibition of human […] cells after 48 hrs by SRB assay; how it was run: as §1
OVCAR-5 = experiment: Growth inhibition of human OVCAR5 cells after 48 hrs by SRB assay; how it was run: as §1
CCRF-CEM = experiment: Growth inhibition of human CCRF-CEM cells after 48 hrs by SRB assay; how it was run: as §1
UACC-62 = experiment: Growth inhibition of human UACC62 cells after 48 hrs by SRB assay
How it was run: (§2)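 NCI ~60-cell-line five-dose screen. Cells were preincubated 24-48 h, then given compound at 10-fold dilutions from 10^-4 to 10^-8 M with 48 h continuous exposure. SRB protein stain was read by absorbance at time zero, in untreated control and with drug. GI50 was derived from [(Ti-Tz)/(C-Tz)]x100=50, TGI from Ti=Tz, and LC50 from [(Ti-Tz)/Tz]x100=-50.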

LOX IMVI = experiment: Growth inhibition of human LOXIMVI cells after 48 hrs by SRB assay; how it was run: as §1
NCI-H460 [1] = experiment: Anticancer activity against human NCI-H460 cells assessed as cell growth at 100 uM after 48 hrs by SRB assay; settings: NCI-H460, 48 h, read-out: Activity
How it was run: (§3)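 NCI one-dose primary screen on a three-line panel (breast MCF7, lung NCI-H460, CNS SF-268). Cells were inoculated and preincubated 24–48 h, then exposed to a single concentration of 10−4 M for 48 h. The endpoint was sulforhodamine B protein staining, and results are expressed as percent growth relative to untreated control cells. Negative values denote cytotoxicity.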

OVCAR-3 = experiment: Growth inhibition of human OVCAR3 cells after 48 hrs by SRB assay; how it was run: as §1
U-251 = experiment: Growth inhibition of human U251 cells after 48 hrs by SRB assay; how it was run: as §2
SF-539 = experiment: Growth inhibition of human SF539 cells after 48 hrs by SRB assay; how it was run: as §1
BT-549 = experiment: Growth inhibition of human BT549 cells after 48 hrs by SRB assay; how it was run: as §1
CAKI-1 = experiment: Growth inhibition of human CAKI-1 cells after 48 hrs by SRB assay; how it was run: as §1
UACC-257 = experiment: Growth inhibition of human UACC257 cells after 48 hrs by SRB assay; how it was run: as §2
RXF 393 = experiment: Growth inhibition of human RXF393 cells after 48 hrs by SRB assay; how it was run: as §1
MCF7 = experiment: Anticancer activity against human MCF7 cells assessed as cell growth at 100 uM after 48 hrs by SRB assay; settings: MCF7, 48 h, read-out: Activity; how it was run: as §3
NCI/ADR-RES = experiment: Growth inhibition of human NCI/ADR-RES cells after 48 hrs by SRB assay; how it was run: as §1
NCI-H460 [2] = experiment: Growth inhibition of human NCI-H460 cells after 48 hrs by SRB assay; how it was run: as §1
OVCAR-4 = experiment: Growth inhibition of human OVCAR4 cells after 48 hrs by SRB assay; how it was run: as §1
MDA-MB-435 = experiment: Growth inhibition of human MDA-MB-435 cells after 48 hrs by SRB assay; how it was run: as §1
KM12 = experiment: Growth inhibition of human KM12 cells after 48 hrs by SRB assay; how it was run: as §1
TK-10 = experiment: Growth inhibition of human TK10 cells after 48 hrs by SRB assay; how it was run: as §2
SNB-75 = experiment: Growth inhibition of human SNB75 cells after 48 hrs by SRB assay; how it was run: as §1
NCI-H23 = experiment: Growth inhibition of human NCI-H23 cells after 48 hrs by SRB assay; how it was run: as §1
SR = experiment: Growth inhibition of human SR cells after 48 hrs by SRB assay; how it was run: as §2
SNB- = experiment: Growth inhibition of human SNB cells after 48 hrs by SRB assay; how it was run: as §1
EKVX = experiment: Growth inhibition of human EKVX cells after 48 hrs by SRB assay; how it was run: as §1
NCI-H322M = experiment: Growth inhibition of human NCI-H322M cells after 48 hrs by SRB assay; how it was run: as §1
MDA-MB-231 = experiment: Growth inhibition of human MDA-MB-231/ATCC cells after 48 hrs by SRB assay; how it was run: as §1
SK-MEL-5 = experiment: Growth inhibition of human SK-MEL-5 cells after 48 hrs by SRB assay; how it was run: as §1
HOP-62 = experiment: Growth inhibition of human HOP62 cells after 48 hrs by SRB assay; how it was run: as §1
RPMI18226 = experiment: Growth inhibition of human […] cells after 48 hrs by SRB assay; how it was run: as §1
NCI-H522 = experiment: Growth inhibition of human NCI-H522 cells after 48 hrs by SRB assay; how it was run: as §1
MOLT-4 = experiment: Growth inhibition of human MOLT4 cells after 48 hrs by SRB assay; how it was run: as §1
UO-31 = experiment: Growth inhibition of human UO31 cells after 48 hrs by SRB assay; how it was run: as §2
786-0 [3] = experiment: Growth inhibition of human 786-O cells after 48 hrs by SRB assay; how it was run: as §1
SF-268 = experiment: Anticancer activity against human SF268 cells assessed as cell growth at 100 uM after 48 hrs by SRB assay; settings: SF-268, 48 h, read-out: Activity; how it was run: as §3
SF-295 = experiment: Growth inhibition of human SF295 cells after 48 hrs by SRB assay; how it was run: as §1
HCC 2998 = experiment: Growth inhibition of human HCC2998 cells after 48 hrs by SRB assay; how it was run: as §1
786-0 [4] = experiment: Growth inhibition of human 786-0 cells after 48 hrs by SRB assay; how it was run: as §1
ACHN = experiment: Growth inhibition of human ACHN cells after 48 hrs by SRB assay; how it was run: as §1

COc1ccc2cc(C(=O)Nc3nccs3)sc(=O)c2c1OC
pGI50 (OVCAR-8): inactive | pTGI (OVCAR-8): inactive | pGI50 (A549): inactive | pTGI (A549): inactive | pGI50 (HCT-116): inactive | pTGI (HCT-116): inactive | pGI50 (Hs-578T): inactive | pTGI (Hs-578T): inactive | pGI50 (M14): inactive | pTGI (M14): inactive | pGI50 (Malme-3M): inactive | pTGI (Malme-3M): inactive | pGI50 (PC-3): inactive | pTGI (PC-3): inactive | pGI50 (HOP-92): inactive | pTGI (HOP-92): inactive | pGI50 (HOP69): inactive | pTGI (HOP69): inactive | pGI50 (OVCAR-5): inactive | pTGI (OVCAR-5): inactive | pGI50 (CCRF-CEM): inactive | pTGI (CCRF-CEM): inactive | pGI50 (UACC-62): inactive | pTGI (UACC-62): inactive | pGI50 (LOX IMVI): inactive | pTGI (LOX IMVI): inactive | growth at 100 µM (NCI-H460 [1]): 94% | pGI50 (OVCAR-3): inactive | pTGI (OVCAR-3): inactive | pGI50 (U-251): inactive | pTGI (U-251): inactive | pGI50 (SF-539): inactive | pTGI (SF-539): inactive | pGI50 (BT-549): inactive | pTGI (BT-549): inactive | pGI50 (CAKI-1): inactive | pTGI (CAKI-1): inactive | pGI50 (UACC-257): inactive | pTGI (UACC-257): inactive | pGI50 (RXF 393): inactive | pTGI (RXF 393): inactive | growth at 100 µM (MCF7): 95% | pGI50 (NCI/ADR-RES): inactive | pTGI (NCI/ADR-RES): inactive | pGI50 (NCI-H460 [2]): inactive | pTGI (NCI-H460 [2]): inactive | pGI50 (OVCAR-4): inactive | pTGI (OVCAR-4): inactive | pGI50 (MDA-MB-435): inactive | pTGI (MDA-MB-435): inactive | pGI50 (KM12): inactive | pTGI (KM12): inactive | pGI50 (TK-10): inactive | pTGI (TK-10): inactive | pGI50 (SNB-75): inactive | pTGI (SNB-75): inactive | pGI50 (NCI-H23): inactive | pTGI (NCI-H23): inactive | pGI50 (SR): inactive | pTGI (SR): inactive | pGI50 (SNB-): inactive | pTGI (SNB-): inactive | pGI50 (EKVX): inactive | pTGI (EKVX): inactive | pGI50 (NCI-H322M): inactive | pTGI (NCI-H322M): inactive | pGI50 (MDA-MB-231): inactive | pTGI (MDA-MB-231): inactive | pGI50 (SK-MEL-5): inactive | pTGI (SK-MEL-5): inactive | pGI50 (HOP-62): inactive | pTGI (HOP-62): inactive | pGI50 (RPMI18226): inactive | pTGI (RPMI18226): inactive | pGI50 (NCI-H522): inactive | pTGI (NCI-H522): inactive | pGI50 (MOLT-4): inactive | pTGI (MOLT-4): inactive | pGI50 (UO-31): inactive | pTGI (UO-31): inactive | pGI50 (786-0 [3]): inactive | pTGI (786-0 [3]): inactive | growth at 100 µM (SF-268): 98% | pGI50 (SF-295): inactive | pTGI (SF-295): inactive | pGI50 (HCC 2998): inactive | pTGI (HCC 2998): inactive | pGI50 (786-0 [4]): inactive | pTGI (786-0 [4]): inactive | pGI50 (ACHN): inactive | pTGI (ACHN): inactive

— ChEMBL document CHEMBL3124905, “Isothiocoumarin-3-carboxylic acid derivatives: synthesis, anticancer and antitrypanosomal activity evaluation” (Eur J Med Chem, 2014)
